This is a sample that favours compounds with a hit; in the whole collection about 1.3% have one here.
Diaphorase act = counter-screen for diaphorase-based assays: diaphorase activators and chemical reducers | 190,000 compounds, 0.005% hits | activation factor at 20 µM | Diaphorase/resazurin coupled assay, resorufin fluorescence, 16 min; stronger effect = higher value; 1 = vehicle wells, 0 = NADH-free wells;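 active = diaphorase activity raised at least twofold by the compound at 20 µM; inactive = activation factor below 2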
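Material: Purified diaphorase enzyme from Clostridium kluyveri | Buffer or medium: 50 mM HEPES pH 7.4 with 4.542 mM MgCl2, 0.005% Tween 20 | Times: 16 min enzyme reaction, ambient temperature | Signal: Red resorufin fluorescence at 544/590 nm excitation/emission | Measure: Increased resorufin signal from activators or reducing compounds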
PfGluPho inh = PfG6PD (Plasmodium falciparum) enzyme inhibition; PfGluPho enzyme, NADPH resazurin-diaphorase fluorescence; inhibition, % at 20 µM; 350,000 compounds, 0.78% hits; AID 504690;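 active = inhibition reaching at least a set limit at 20 µM in the primary screen, cut at about 59% in these data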;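 note: 0% = DMSO wells with substrate and 100% = DMSO wells lacking glucose-6-phosphate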
HKDC1 inhibitor = HKDC1 (human) hexokinase inhibition; Q2TB90; recombinant HKDC1, G6PDH/diaphorase resazurin coupled fluorescence; inhibition, % at 20 µM; 340,000 compounds, 0.16% hits;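 active = inhibition above about 35% when tested at 20 µM, limit read from the data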;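 note: plate controls were DMSO wells with enzyme for no effect and DMSO wells lacking enzyme for full effect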
Target sequence (Q2TB90 whole entry, looked up): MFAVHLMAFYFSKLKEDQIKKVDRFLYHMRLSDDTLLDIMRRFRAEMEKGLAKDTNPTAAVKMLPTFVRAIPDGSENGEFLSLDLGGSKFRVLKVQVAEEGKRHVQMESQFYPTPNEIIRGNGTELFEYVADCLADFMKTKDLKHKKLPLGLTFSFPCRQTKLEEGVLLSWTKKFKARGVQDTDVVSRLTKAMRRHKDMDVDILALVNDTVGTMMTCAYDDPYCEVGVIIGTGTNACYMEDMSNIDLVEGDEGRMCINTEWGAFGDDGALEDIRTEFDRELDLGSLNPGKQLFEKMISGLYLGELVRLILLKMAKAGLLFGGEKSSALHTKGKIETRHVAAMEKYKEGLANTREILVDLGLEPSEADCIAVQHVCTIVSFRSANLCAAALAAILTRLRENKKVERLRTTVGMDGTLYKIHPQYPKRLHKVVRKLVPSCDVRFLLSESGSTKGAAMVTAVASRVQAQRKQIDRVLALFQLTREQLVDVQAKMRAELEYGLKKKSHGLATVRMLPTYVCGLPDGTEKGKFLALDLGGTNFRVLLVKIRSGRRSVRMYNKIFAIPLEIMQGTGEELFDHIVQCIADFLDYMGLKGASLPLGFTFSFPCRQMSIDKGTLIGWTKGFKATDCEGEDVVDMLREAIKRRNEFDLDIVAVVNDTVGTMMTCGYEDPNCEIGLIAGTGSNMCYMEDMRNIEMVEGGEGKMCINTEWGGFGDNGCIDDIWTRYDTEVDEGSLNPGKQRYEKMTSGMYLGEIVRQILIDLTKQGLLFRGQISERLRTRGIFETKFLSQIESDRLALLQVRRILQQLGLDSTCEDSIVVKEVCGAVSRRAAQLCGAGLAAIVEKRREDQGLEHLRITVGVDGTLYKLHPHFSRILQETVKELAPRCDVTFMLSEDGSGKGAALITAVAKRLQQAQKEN
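Assay system – recombinant HKDC1 (HK5) hexokinase enzyme, produced in-house · Input – HKDC1 at 5 µg/mL · Reagent – glucose plus 1 mM ATP as hexokinase substrates · Timing – 90 min reaction incubation at room temperature, dark · Measured by – G6PDH/diaphorase-coupled fluorescence, 1 mM NADP, 100 µM resazurin, 525/613 nm · Benchmarks – DMSO-enzyme wells negative, buffer-substituted wells positive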
Diaphorase inh = inhibits diaphorase or chemically oxidizes, flagging diaphorase assay artifacts; AID 1217; diaphorase resazurin-to-resorufin fluorescence, NADH, 16 min; bacterial (C. kluyveri) enzyme, not human; 190,000 compounds, 0.69% hits; inhibition, % at 20 µM;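 active = primary screen inhibition at 20 µM above a set limit, cut at about 50% in these data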;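 note: plate controls were DMSO with full reaction for no effect and wells lacking NADH for full effect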
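System: Diaphorase enzyme from Clostridium kluyveri | Amount: Enzyme working solution with 0.14 U/mL diaphorase | Benchmarks: No-NADH positive control and DMSO neutral control | Signal: Fluorescence of resorufin formed from resazurin, Ex 544/Em 590 nm | Schedule: 16-min room-temperature incubation before reading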
G6PDH counter = counter-screen for G6PDH assay hits: L. mesenteroides G6PDH inhibition. Purified L. mesenteroides G6PDH, diaphorase/resazurin coupled fluorescence, 45 min. 200,000 compounds, 0.12% hits. inhibition, % at 5 µM; in the data active = inhibition above about 50%
PfG6PD confirm = PfG6PD inhibition, single-dose confirmed. inhibition, % at 20 µM. recombinant PfGluPho, NADPH-diaphorase-resazurin fluorescence. shares compounds with PfGluPho inh. 2,400 compounds, 34% hits. AID 504753;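 active = inhibition of at least 50% at 20 µM in any single replicate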;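 note: 0% = DMSO with substrate and 100% = DMSO lacking glucose-6-phosphate substrate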
Diaph ctr 10uM = inhibits diaphorase or oxidizes, flagging false PfG6PD hits; shares compounds with PfGluPho inh; diaphorase-coupled resazurin reduction, fluorescence, NADPH 10 uM; inhibition, % at 20 µM; 820 compounds, 39% hits;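 active = average inhibition reaching 50% or more with the compound at 20 µM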;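 note: resorufin red fluorescence formed as diaphorase reduces resazurin using NADPH; 0% = DMSO with enzyme and 100% = DMSO without enzyme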
Diaph ctr 30uM = counter-screen for P. falciparum G6PD inhibitors: diaphorase inhibitors, oxidizers | shares compounds with PfGluPho inh | Diaphorase/resazurin coupled assay, resorufin fluorescence, 30 uM NADPH | inhibition, % at 20 µM | 820 compounds, 29% hits | AID 504863;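 active = inhibition averaging 50% or more, tested at 20 µM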;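 note: 0% = DMSO with enzyme and 100% = DMSO wells lacking diaphorase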
Active calls of the source: *; nt = no result shown.

SMILES	Diaphorase act	PfGluPho inh	HKDC1 inhibitor	Diaphorase inh	G6PDH counter	PfG6PD confirm	others
CC(NC(=O)Cn1ncc(Cl)c(Cl)c1=O)C12CC3CC(CC(C3)C1)C2 (centres undefined)	0.9	-4	4	8	-3	nt
CCN1/C(=C/C=C/C=C/C=C/c2sc3ccccc3[n+]2CC)Sc2ccccc21	nt	64*	25	nt	nt	96*	Diaph ctr 10uM=34;Diaph ctr 30uM=33
C#CCN1C(=O)S/C(=C\c2ccc(-c3ccc(C(=O)O)cc3C)o2)C1=O	nt	6	12	nt	nt	nt
Cc1nnc(SCc2nc3scc(-c4ccccc4)c3c(=O)[nH]2)s1	nt	60*	-3	nt	nt	34
CN(C)C(=S)NC(=S)Nc1ccc2ccccc2c1	nt	71*	6	nt	nt	6
COc1cc2c(cc1OC)C(=O)C(Br)CC2 (centres undefined)	nt	112*	nt	nt	nt	106*	Diaph ctr 10uM=101*;Diaph ctr 30uM=98*
CCOc1ccccc1NS(=O)(=O)c1c(C)noc1C	0.9	63*	0	15	30	54*	Diaph ctr 10uM=45;Diaph ctr 30uM=34
CCOc1cc(/C=N/O)ccc1OS(=O)(=O)c1ccc(C)cc1	0.8	15	1	18	8	nt
CCOc1ccc(-c2csc(N)c2C(=O)OC)cc1	0.9	66*	-10	14	17	10
COC(=O)CNC(=O)CSc1nnc2cc(C)c3ccccc3n12	0.9	2	-5	6	3	nt
COc1ccc(Br)cc1CNC(=O)c1ccc2c(c1)N(C)CCS2	nt	26	-3	nt	nt	nt
O=C1S/C(=C\c2ccc(O)c([N+](=O)[O-])c2)C(=O)N1c1ccccc1Cl	1.1	1	6	-6	10	nt
O=C(CC1Nc2cccc3cccc(c23)NC1=O)Nc1ccccc1 (centres undefined)	0.6	31	16	36	3	nt
Cc1ccc(S(=O)c2ccc(NC(=O)C3CC3)cc2C#N)cc1 (centres undefined)	0.9	1	-8	5	13	nt
COc1cc2[nH]c(Cl)c([N+](=O)[O-])c2cc1OC	nt	104*	11	nt	nt	21
COc1ccc(Cl)cc1C=CC=Nc1ccccc1O	nt	76*	22	nt	nt	19
CN(CC(=O)Nc1c(Cl)cccc1Cl)C(=O)C1CCN(C(=O)Nc2ccccc2)CC1	nt	-2	-3	nt	nt	nt
CCOc1ccc(C(=O)Nc2ccc(S(=O)(=O)Nc3nccc(C)n3)cc2)cc1OCC	nt	-1	-5	nt	nt	nt
Oc1ccc(C[C@H]2CNC(=S)N2CC2CCCN2C[C@H](Cc2ccc(O)cc2)N2C[C@H](Cc3ccc(O)cc3)N(CC3CCCCCC3)C2=S)cc1 (some centres undefined)	nt	17	1	nt	nt	nt
Cc1cc(/C=C2\Cc3ccccc3C2=O)c(C)n1-c1ccccc1	1	59*	2	5	8	15
CN1C(=O)C(N=Nc2ccc([N+](=O)[O-])cc2)SC1=S (centres undefined)	nt	106*	5	nt	nt	52*	Diaph ctr 10uM=54*;Diaph ctr 30uM=34
Cc1ccc2cccc(NS(=O)(=O)c3ccccc3)c2n1	nt	139*	4	nt	nt	105*	Diaph ctr 10uM=102*;Diaph ctr 30uM=80*
Cc1onc(-c2ccccc2)c1C(=O)N/N=C/c1cc(Br)c(Br)o1	0.9	64*	3	10	1	28
Nn1cnnc1N/N=C/c1ccc(Cl)c([N+](=O)[O-])c1	1.2	73*	13	-16	18	63*	Diaph ctr 10uM=82*;Diaph ctr 30uM=74*
C=C1C(=O)C2=CC1CCC(=O)C1(C)CCC(OC(C)=O)C(C)(C)C1CC2O (centres undefined)	nt	0	1	nt	nt	nt
SMILES	Diaphorase act	PfGluPho inh	HKDC1 inhibitor	Diaphorase inh	G6PDH counter	PfG6PD confirm	others
Cc1ccc(C(=O)Nc2nnc(S(=O)(=O)N3CCOCC3)s2)cc1	nt	101*	-4	nt	nt	62*	Diaph ctr 10uM=52*;Diaph ctr 30uM=51*
O=C(O)C1C2CCC(O2)C1C(=O)NCCC1=CCCCC1 (centres undefined)	0.8	2	1	15	12	nt
Oc1ccc(N2CCN(CC(O)c3ccccc3)CC2)cc1 (centres undefined)	nt	80*	7	nt	nt	26
CC1CCC/C(=C\c2ccc(O)cc2)C1=O (centres undefined)	nt	-10	-2	nt	nt	nt
CC(=O)c1coc2c1cc(O)c1ccccc12	0.8	0	16	19	28	nt
O=c1c(O[C@@H]2O[C@H](CO)[C@@H](O)[C@H](O)[C@H]2O)c(-c2ccc(O)cc2)oc2cc(O)cc(O)c12	nt	-6	1	nt	nt	nt
CCN(c1ccccc1)S(=O)(=O)c1ccc(OC)c(NC(=O)c2cccs2)c1	0.8	-17	4	16	-2	nt
Cc1ccc(OS(=O)(=O)c2c(C)nn(C)c2Cl)c(C)c1	nt	75*	-1	nt	nt	34
Cc1ccc(C(=O)N2CCN3C(=O)c4ccccc4C23c2ccc(Cl)cc2)cc1 (centres undefined)	0.8	-14	7	22	0	nt
COc1cc(CNc2ccc(N3CCCC3)cc2)ccc1OCc1ccccc1F	0.6	97*	3	38	5	59*	Diaph ctr 10uM=10;Diaph ctr 30uM=6
N#Cc1cccnc1N1CCN(C(=O)c2ccccc2)CC1	nt	-13	12	nt	nt	nt
C=CCn1c(N)c(C(=O)NCCC2=CCCCC2)sc1=S	0.8	69*	-1	19	18	29
COc1ccc(CCC(=O)N2CCN(S(=O)(=O)c3cccs3)CC2)cc1	nt	9	3	nt	nt	nt
Cc1ccc(N2CCN(S(=O)(=O)c3nnc(NC(=O)c4ccccc4)s3)CC2)cc1	nt	14	-5	nt	nt	nt
CCN(CC)C(=O)c1sc2nc(N3CCOCC3)c3c(c2c1N)CCCC3	0.8	76*	8	24	2	10
O=C1c2ccccc2C(Nc2ccc3c(c2)OCO3)N1Cc1ccc2c(c1)OCO2 (centres undefined)	0.7	60*	7	34	-15	44
COc1ccc([N+](=O)[O-])cc1/C=N/NC(=O)/C(=C\c1cccs1)NC(=O)c1ccccc1	0.8	99*	-1	18	6	82*	Diaph ctr 10uM=86*;Diaph ctr 30uM=70*
N#CC1=C2SCN(Cc3ccco3)CN2C(=O)CC1c1ccc(Cl)cc1 (centres undefined)	0.6	54	17	43	29	nt
Cn1c(=O)oc2cc(S(=O)(=O)N3CCC(C(=O)N4CCc5ccccc5C4)CC3)ccc21	0.9	-10	7	9	4	nt
Clc1ccc2[nH]cc(-c3nnnn3-c3ccccc3)c2c1	0.7	96*	8	26	4	36
CCOC(=O)C(Cc1c(F)cccc1Cl)c1ccnc2nc(N)nn12 (centres undefined)	0.8	-12	-7	15	-2	nt
O=C(Nc1ccc(N2CCOCC2)c(Cl)c1)c1ccc(Br)o1	0.8	82*	3	18	22	37
COC(=O)Cc1sc(-c2ccccn2)nc1-c1ccccc1	0.8	63*	-14	18	-1	23
C#CCOCCOCCOCCNc1nc(N2CCN(C(=O)CCCCCCCCCCNC(=O)[C@H](CCCCN)n3cc(CCCC(=O)O)nn3)CC2)nc(N2CCN(C(=O)CCCCCCCCCCNC(=O)[C@H](CCCN=C(N)N)n3cc(C[C@@H](C)CC)nn3)CC2)n1	nt	30	-10	nt	nt	nt
O=[N+]([O-])c1ccc(CN2CCOCCOCCN(Cc3ccc([N+](=O)[O-])cc3)CCOCC2)cc1	0.9	62*	-2	9	-8	-4

Bioassay records (PubChem)
